The subject of data set [1] is Hepatitis C virus. The data set is described as follows: Antiviral activity against Hepatitis C virus genotype 1b Con1 infected in human Huh-luc/neo-ET replicon cells assessed as reduction of replicon luciferase signal after 72 hrs by luciferase reporter assay. Type of data set: functional, organism-based, Hepacivirus hominis. The essentials:
(§1)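 Replicon cells grown without G418, seeded at 5 × 10^3 per well, treated next day in duplicate with serial dilutions (DMSO control) at 37°C for 72 h. After a PBS wash, cells lysed in ice-cold passive lysis reagent and firefly luciferase RLU read as percent of compound-free control. EC50 by nonlinear regression of the dose-effect curve.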
(In general: Replicon systems follow genome replication, usually without infectious particles.)

For another data set, the system named is Hepatitis B virus. Kind of data set: Antiviral activity against Hepatitis B virus infected in human 2.2.15 cells assessed as reduction of […] after 72 hrs by southern DNA hybridization method. In kind it is functional, organism-based. Conditions: HepG2 2.2.15, 72 h.
For data set [2], the system named is Human immunodeficiency virus 1. Kind of data set: Antiviral activity against Human immunodeficiency virus 1 3B virus infected in human MT2 cells assessed as inhibition of virus-induced cytopathic effect by colorimetry. In kind it is functional, organism-based. An outline of the steps: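 MT-2 cells, 1 × 10^3 per well in triplicate, infected with HIV-1 IIIB at 0.1 TCID50/cell and cultured with compounds. Viral CPE quantified by MTT colorimetry after 5 days to estimate EC50.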
A general note: Protection from cytopathic effect is a common read-out in antiviral testing.

Data set [3] can be described thus: Cytotoxicity against human HuH7 cells by luminescence based cell viability assay. Further details: species or system Huh-7. The essentials:
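Exponentially growing Huh-7 cells seeded at 1 × 10^4 per well and incubated with compounds for 3 days. Viability read by CellTiter-Glo luminescence, used for dark compounds that interfere with methylene blue absorbance at 595 nm. CC50 derived.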

Another data set deals with CCRF-CEM. The data set is described as follows: Mitochondrial DNA toxicity in human CEM cells. Type of data set: cell-based. An outline of the steps:
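CEM cell lysates slot-blotted and hybridized with an mtDNA-specific probe, then reprobed with an Alu probe as internal control. Bands quantified by autoradiography and densitometry.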

For data set [4], the system named is Hepatitis C virus. The data set is described as follows: Antiviral activity against Hepatitis C virus genotype 1b Con1 infected in human Huh-luc/neo-ET replicon cells assessed as reduction of replicon luciferase signal after 72 hrs by luciferase reporter assay in presence of 5% fetal bovine serum. Type of data set: functional, organism-based, Hepacivirus hominis. An outline of the steps:
(§2)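 Huh-luc/neo-ET cells without G418, incubated with serially diluted compounds in medium containing 5%, 10%, 20% or 40% (vol/vol) FBS. Firefly luciferase read after 72 h. EC50 from dose-effect curves. The 0% value is a theoretical EC50 extrapolated from the plot of EC50 versus serum level. Means ± SD of three independent experiments.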

Data set [5] concerns Hepatitis C virus. The data set is described as follows: Antiviral activity against Hepatitis C virus genotype 1b Con1 infected in human Huh-luc/neo-ET replicon cells assessed as reduction of replicon luciferase signal after 72 hrs by luciferase reporter assay in presence of 10% fetal bovine serum. Type of data set: functional, organism-based, Hepacivirus hominis. The essentials: as §2

In data set [6] the test system is Hepatitis C virus. The data set is described as follows: Antiviral activity against Hepatitis C virus genotype 1b Con1 infected in human Huh-luc/neo-ET replicon cells assessed as reduction of replicon luciferase signal after 72 hrs by luciferase reporter assay in presence of 40% fetal bovine serum. Type of data set: functional, organism-based, Hepacivirus hominis. The essentials: as §2

For data set [7], the system named is Hepatitis C virus. Kind of data set: Antiviral activity against Hepatitis C virus genotype 1b Con1 infected in human Huh-luc/neo-ET replicon cells assessed as inhibition of virus-induced cytopathic effect after 48 hrs by luciferase reporter assay. In kind it is functional, organism-based, Hepacivirus hominis. The essentials: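 Huh-luc/neo-ET cells seeded at 1 × 10^5 per well and treated with DMSO or serially diluted compound up to 250 nM. Harvested at 24 or 48 h. Luciferase run in triplicate and RLU normalized to total protein (Bradford), expressed as percent of mock control. Three independent repeats averaged.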

Data set [8] concerns Hepatitis C virus. The data set is described as follows: Antiviral activity against Hepatitis C virus genotype 1b Con1 infected in human Huh-luc/neo-ET replicon cells assessed as reduction of virus-induced cytopathic effect after 72 hrs by luciferase reporter assay. Type of data set: functional, organism-based, Hepacivirus hominis. The essentials: as §1
The subject of data set [9] is Hepatitis C virus. Kind of data set: Antiviral activity against Hepatitis C virus genotype 1b Con1 infected in human Huh-luc/neo-ET replicon cells assessed as reduction in viral RNA level after 48 hrs by RT-PCR. In kind it is functional, organism-based, Hepacivirus hominis. The essentials:
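Cells seeded at 1 × 10^5 per well and treated with DMSO or compound up to 250 nM for 24, 48 or 72 h. Total RNA diluted to 50 ng/μl. Replicon RNA (5′ UTR) measured in triplicate by one-step qRT-PCR, normalized to β-actin mRNA, and expressed as percent of mock control. Three independent repeats.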

The subject of data set [10] is Hepatitis C virus. Kind of data set: Antiviral activity against Hepatitis C virus genotype 2a JFH1 infected in human YSGR-JFH replicon cells assessed as inhibition of virus RNA level after 72 hrs by quantitative RT-PCR. Conditions: subtype 2a JFH1, 72 h. Type of data set: functional, organism-based, Hepacivirus hominis. The essentials: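 YSGR-JFH genotype 2a subgenomic replicon cells (maintained with 400 μg/ml G418), 1 × 10^5 per well, incubated with DMSO, serially varied compound, or IFN-α-2a for 72 h. HCV RNA by qRT-PCR normalized to β-actin, as percent of mock-treated control. Mean ± SD of three independent experiments.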

For the next data set, the target named is Cytochrome c (Homo sapiens, UniProt P99999). The data set is described as follows: Binding affinity to Cytochrome C.
Sequence of Cytochrome c (P99999 whole entry): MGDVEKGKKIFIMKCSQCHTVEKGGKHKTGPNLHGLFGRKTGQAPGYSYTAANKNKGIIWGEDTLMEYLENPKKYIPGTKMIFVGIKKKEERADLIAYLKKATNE
In data set [11] the test system is Hepatitis C virus. Kind of data set: Antiviral activity against Hepatitis C virus genotype 1b Con1 infected in human Huh-luc/neo-ET replicon cells assessed as viral replicon survival dosed at 50 nM incubated for 12 days followed by compound removal and reintroduction of 250 ug/ml G418 measured after 6 days post compound withdrawal. In kind it is functional, Hepacivirus hominis. An outline of the steps: (§3)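 Huh-luc/neo-ET cells were seeded at 2 × 10^5 per well and kept without G418 for 12 days with DMSO or up to 1 μM drug. Cells were split every 3 days, with medium and drug renewed. Drug was then removed and 250 μg/ml G418 added for 12 more days, sampling at confluence. HCV 5′UTR RNA was measured by one-step qRT-PCR, normalised to β-actin and expressed relative to mock. Viability was read by CellTiter-Glo as % of mock.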

Data set [12] deals with Hepatitis C virus. Kind of data set: Antiviral activity against Hepatitis C virus genotype 1b Con1 infected in human Huh-luc/neo-ET replicon cells assessed as viral replicon survival dosed at 100 nM incubated for 12 days followed by compound removal and reintroduction of 250 ug/ml G418 measured after 12 days post compound withdrawal. Type of data set: functional, Hepacivirus hominis. An outline of the steps:
as §3

Data set [13] deals with Hepatitis C virus. The data set is described as follows: Antiviral activity against Hepatitis C virus genotype 1b Con1 infected in human Huh-luc/neo-ET replicon cells assessed as inhibition of viral rebound dosed at 1 uM incubated for 12 days followed by compound removal and reintroduction of 250 ug/ml G418 measured after 9 days post compound withdrawal. In kind it is functional, organism-based. As to conditions: Hepacivirus hominis. An outline of the steps:
as §3

In data set [14] the test system is Hepatitis C virus. The data set is described as follows: Antiviral activity against Hepatitis C virus genotype 1b Con1 infected in human Huh-luc/neo-ET replicon cells assessed as inhibition of viral rebound dosed at 300 nM incubated for 12 days followed by compound removal and reintroduction of 250 ug/ml G418 measured after 9 days post compound withdrawal. Type of data set: functional, organism-based. As to conditions: Hepacivirus hominis. The essentials:
as §3

The test system of data set [15] is Hepatitis C virus. Kind of data set: Antiviral activity against Hepatitis C virus genotype 1b Con1 infected in human Huh-luc/neo-ET replicon cells assessed as viral replicon survival dosed at 300 nM incubated for 9 days followed by compound removal and reintroduction of 250 ug/ml G418 measured after 15 days post compound withdrawal. In kind it is functional, Hepacivirus hominis. An outline of the steps:
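In a separate run, Huh-luc/neo-ET replicon cells were treated for 9 days without G418. Drug was then withdrawn and cells were kept for a 15-day rebound period under G418 selection. Surviving cells were scored as the fraction of the population that outlasted selection.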

The nature of data set [16]: Cytotoxicity against human Huh-7 cells by luminescence based cell viability assay.

The source made the active and inactive calls. No cut-off for these calls is given here.

Turning to `O=C(O)c1cc(C(=O)O)cc(-c2ccc(-c3c4nc(c(-c5ccc(-c6cc(C(=O)O)cc(C(=O)O)c6)cc5)c5ccc([nH]5)c(-c5ccc(-c6cc(C(=O)O)cc(C(=O)O)c6)cc5)c5ccc([nH]5)c(-c5ccc(-c6cc(C(=O)O)cc(C(=O)O)c6)cc5)c5nc3C=C5)C=C4)cc2)c1`, the EC50 with Hepatitis C virus [1] is 24 nM; in the data set on Hepatitis B virus, over 20000 nM; in [2], 3670 nM; with Hepatitis C virus [4], 13 nM; with Hepatitis C virus [5], 24 nM; in the data set with Hepatitis C virus [6], 69 nM. Besides, the EC50 in the data set with Hepatitis C virus [7] was 19.2 nM; with Hepatitis C virus [8], 17.6 nM; in the data set with Hepatitis C virus [9], 36.2 nM; in the data set with Hepatitis C virus [10], 1380 nM. Besides, the CC50 in data set [3] and in [16] was over 50000 nM throughout. Further, the IC50 in the data set on CCRF-CEM is over 50000 nM. The inhibition result with Hepatitis C virus [7] (Hepacivirus hominis), in the data set on Hepatitis C virus [8] (Hepacivirus hominis) and with Hepatitis C virus [9] (Hepacivirus hominis) was “Dose-dependent effect” each time. In addition, at Cytochrome c, the Kd is 1500 nM. Further, the Survival with Hepatitis C virus [11] is given as 8.5%; in the data set on Hepatitis C virus [12] it was 0.007%; with Hepatitis C virus [15] it was 0.4%. For the same compound, the inhibition entry with Hepatitis C virus [13] and with Hepatitis C virus [14] was “Active” each time.

The EC50 is the concentration giving half of the maximal effect. The CC50 is the concentration that lowers cell viability or growth by half. For orientation: IC50 means the point on the concentration scale where inhibition reaches its midpoint. A higher IC50 goes with weaker potency in that assay. As a reminder, the Kd is a measure of binding affinity in units of concentration. Low values mean higher affinity, high ones lower affinity.
